PABP1 MLLE inh – inhibitors of PABP1 MLLE–PAM2 peptide binding, primary screen, biochemical, fluorescence polarization, FITC-PAM2, GST-MLLE; inhibition, % at 20 µM; 360,000 compounds, 0.36% hits; AID 588489, 2011; in the data active means inhibition above about 35%, passing the limit was not always enough
ZTA counter – blocks Epstein-Barr virus ZTA, an EBNA-1 counter-screen; ZTA-DNA binding, fluorescence polarization; inhibition, % at 11 µM; 320,000 compounds, 0.15% hits; AID 2234; in the data active means inhibition above about 33%
PABP polyA inh – PABP poly(A) RNA binding inhibitors, primary screen, biochemical, fluorescence polarization, uHTS. AID 2014, 2009. Polyadenylate-binding protein 1 (Homo sapiens), P11940. inhibition, % at 35 µM. 290,000 compounds, 1% hits;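 further: calls also rest on retests at 20 µM and on dose response follow-up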
eIF4H FP inh – human eIF4H binding inhibitors, primary screen, translation initiation inhibitor project, biochemical, uHTS, fluorescence polarization; Eukaryotic translation initiation factor 4H (Homo sapiens), Q15056; eIF4H fluorescence polarization binding assay; inhibition, % at 35 µM; 290,000 compounds, 0.94% hits;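 further: calls also rest on retests at 20 µM and on dose response follow-up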
EBNA-1 inh – EBNA-1 DNA-binding inhibitors, primary screen, biochemical, fluorescence polarization. AID 1950, 2009. 300,000 compounds, 0.34% hits. inhibition, % at 14.8 µM; in the data active means inhibition above about 28%
HCV NS3 hel inh – inhibitors of HCV NS3 helicase, primary screen, biochemical, Cy5 molecular beacon fluorescence; Hepatitis C virus NS3 helicase; NS3 helicase DNA unwinding; inhibition, % at 10.9 µM; 290,000 compounds, 0.56% hits; AID 1800, 2009;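 active means inhibition above the mean of all tested compounds plus 3 SD, set per campaign, cut at about 35% in these data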
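Control set: DMSO versus 110 µM thioflavine S; Material: NS3 helicase fragment of HCV; Measured by: Cy5 fluorescence at 0 and 60 min, beacon hairpin quenching; Read-out basis: percent inhibition from t60/t0 fluorescence ratio; Times: reaction time 60 min, 25 °C; Repeats: single replicate; Compound dosing: single dose, 10.9 µM nominal final, DMSO 0.8% final.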
EBNA-1 inh conf – EBNA-1 DNA-binding inhibitors, retest, confirmation, biochemical, fluorescence polarization, triplicate; 830 compounds, 35% hits; inhibition, % at 14.8 µM; shares compounds with EBNA-1 inh; Recombinant EBNA-1 DBD, Cy5-DNA fluorescence polarization;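 active means mean inhibition across replicates above a set limit taken from the earlier primary screen, cut at about 28% in these data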
ZTA counter trip – EBV Zta DNA binding inhibitors, counter-screen for EBNA-1 inhibitor project, biochemical, fluorescence polarization, triplicate; shares compounds with EBNA-1 inh; Zta-ZRE DNA binding, Cy5 fluorescence polarization; inhibition, % at 11.1 µM; 830 tested, under 10 active; AID 2328, 2010;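 active means mean inhibition over triplicates above a set limit taken from the primary EBNA-1 screen, cut at about 37% in these data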;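 further: purified full length Zta protein with Cy5 labeled ZRE DNA probe; inhibitors lower polarization by freeing the labeled DNA probe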
Zta DNA confirm – EBV Zta binding to ZRE DNA, inhibitors, confirmation, biochemical, fluorescence polarization, triplicate. shares compounds with ZTA counter. inhibition, % at 11.1 µM. 320 compounds, 30% hits. AID 2361, 2010;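 active means mean inhibition across triplicate runs above the hit threshold derived for the original primary screen, cut at about 33% in these data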
EBNA1 counter – EBNA-1 DNA-binding inhibition, counter-screen for ZTA inhibitor project, biochemical, fluorescence polarization; 320 tested, under 10 active; shares compounds with ZTA counter; inhibition, % at 14.8 µM; AID 2362, 2010
Each line names hits and unclear results; the compound was inactive in the other large screens (follow-up assays come after a bar, where shown). Shown are actives, neighbours in structure and some others; about 2.1% of the full set was active somewhere. Unless noted, how the calls were made is not given here.

COC(=O)C1=C(c2cccc(C#N)c2)C[C@@H]2CC[C@H]1N2C(=O)NC(C)C	none (no result: PABP polyA inh, eIF4H FP inh, EBNA-1 inh, HCV NS3 hel inh)
c1ccc(-n2ccnc2)cc1	none
Cn1c(O)c(/C=N/N2CCCCC2)c(=O)[nH]c1=O	ZTA counter 37 | Zta DNA confirm inactive | EBNA1 counter inactive
CCC(CO)NC(=O)C1C=C2c3cccc4[nH]cc(c34)CC2N(C)C1 (stereo not given)	PABP polyA inh inconclusive, eIF4H FP inh inconclusive
O=C1NC(=O)N(Cc2ccco2)C(=O)/C1=C/C=C/c1ccco1	ZTA counter 35, PABP polyA inh inconclusive, eIF4H FP inh inconclusive | Zta DNA confirm inactive | EBNA1 counter inactive
Cc1cc([N+](=O)[O-])c(Cl)cc1NC(=O)C(C)C	none
CCN(CC)c1ccc(N=Cc2c(O)n(-c3cc(OC)ccc3OC)c(=O)[nH]c2=O)cc1	ZTA counter 34, PABP polyA inh 0.1, eIF4H FP inh 99 | Zta DNA confirm inactive | EBNA1 counter inactive
COc1ccc(-c2csc(NC(=O)COC(=O)Cc3ccccc3)n2)cc1OC	EBNA-1 inh 31 (no result: PABP1 MLLE inh) | EBNA-1 inh conf 34 | ZTA counter trip inactive
C[n+]1c2ccccc2nc2ccc(NCCO)cc21	ZTA counter 60, PABP polyA inh 76 | Zta DNA confirm 48 | EBNA1 counter inactive
C=CCN1C[C@@H](C)N(C(c2ccc(C(=O)N(CC)CC)cc2)c2cccc(OC)c2)C[C@@H]1C (stereo not given in full)	none (no result: PABP polyA inh, eIF4H FP inh, HCV NS3 hel inh)
CN(C)C(=O)Oc1noc2cc(Cl)ccc12	EBNA-1 inh 34 | EBNA-1 inh conf inactive | ZTA counter trip inactive
CSc1ncc(/C=C2/C(=O)NC(=O)N(c3ccc(C(C)C)cc3)C2=O)cn1	none
C[C@]12CCC(=O)C(O)=C1CC[C@@H]1[C@@H]2CC[C@]2(C)C(=O)CC[C@@H]12	none
CCOC(=O)c1c(NS(=O)(=O)c2ccccc2)n(CCCOC)c2nc3ccccc3nc12	ZTA counter 56 | Zta DNA confirm inactive | EBNA1 counter inactive
Cc1ccccc1-n1c(C)nc2ccccc2c1=O	none
O=C1C(=O)c2ccccc2-c2ccccc21	ZTA counter 65 | Zta DNA confirm 68 | EBNA1 counter inactive
COC(=O)CCCC(NC(=S)N1CC2C[C@@H](C1)Cn1c2cccc1=O)C(=O)OC (stereo not given in full)	none
C=CCn1cc(C=C2C(=O)NC(=O)NC2=O)c2ccccc21	PABP polyA inh inconclusive, eIF4H FP inh inconclusive
CCCCC(=O)N/N=C/c1c(O)n(CC)c(=S)[nH]c1=O	ZTA counter 36, eIF4H FP inh 56 | Zta DNA confirm inactive | EBNA1 counter inactive
Cc1nc2c(=O)n(C)c(=O)nc-2n(C)n1	ZTA counter 46 | Zta DNA confirm 71 | EBNA1 counter inactive
CN1C(=O)/C(=C/C=C/c2ccco2)C(=O)NC1=S	ZTA counter 34, PABP polyA inh inconclusive, eIF4H FP inh inconclusive | Zta DNA confirm 69 | EBNA1 counter inactive

Source: PubChem BioAssay (several laboratories)
